Measured values: ChEMBL document CHEMBL1146523, “Antimalarial dihydroisocoumarins produced by Geotrichum sp., an endophytic fungus of Crassocephalum crepidioides” (J Nat Prod, 2003)
Values after ≈ are worked out from the molar mass of the structure shown. Active and inactive are the calls of the source. The rule behind the calls is not given here.

Assays:
[1] = tested on: Mycobacterium tuberculosis; assay: Antimycobacterial activity against Mycobacterium tuberculosis H37Ra by microplate alamar blue assay; assay type: functional
Outline: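 Growth inhibition of M. tuberculosis H37Ra in the Microplate Alamar Blue Assay. MIC read-out, with isoniazid and kanamycin sulfate as standard drugs.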

Plasmodium falciparum = assay: Antimalarial activity against multidrug-resistant Plasmodium falciparum K1; assay type: functional, organism-based
Outline: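 Multidrug-resistant P. falciparum K1 kept in continuous culture (Trager–Jensen). In vitro activity measured by the microculture radioisotope technique (Desjardins). IC50 read-out, with chloroquine diphosphate as the standard.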

Candida albicans = assay: Antifungal activity against Candida albicans; assay type: functional, organism-based
Outline: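 Candida albicans growth inhibition measured by a colorimetric method. IC50 read-out, with amphotericin B as the standard drug.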

Compound: NNC(=O)c1ccncc1 [ISONIAZID]
- MIC [1]: 0.05 µg/mL (≈ 0.365 µM)

Compound: CCCCC[C@@H]1Cc2cc(O)c(CCCC)c(O)c2C(=O)O1
- IC50 (Plasmodium falciparum): 2.6 µg/mL (≈ 8.49 µM)
- Activity [1]: inactive
- IC50 (Candida albicans): 33 µg/mL (≈ 108 µM)

Compound: NC[C@H]1O[C@H](O[C@H]2[C@H](O)[C@@H](O[C@H]3O[C@H](CO)[C@@H](O)[C@H](N)[C@H]3O)[C@H](N)C[C@@H]2N)[C@H](O)[C@@H](O)[C@@H]1O.O=S(=O)(O)O [KANAMYCIN SULFATE]
- MIC [1]: 2.5 µg/mL

Compound: C/C=C/CC[C@@H]1Cc2cc(O)c(C/C=C/C)c(O)c2C(=O)O1
- Activity (Plasmodium falciparum): inactive
- MIC [1]: 50 µg/mL (≈ 165 µM)
- Activity (Candida albicans): inactive

Compound: C/C=C/CC[C@@H]1Cc2cc(O)c(CCCC)c(O)c2C(=O)O1
- IC50 (Plasmodium falciparum): 4.7 µg/mL (≈ 15.4 µM)
- MIC [1]: 25 µg/mL (≈ 82.1 µM)
- IC50 (Candida albicans): 19 µg/mL (≈ 62.4 µM)

Compound: C[C@@H]1[C@H](O)[C@@H](C)/C=C/C=C/C=C/C=C/C=C/C=C/C=C/[C@H](O[C@@H]2O[C@H](C)[C@@H](O)[C@H](N)[C@@H]2O)C[C@@H]2O[C@](O)(C[C@@H](O)C[C@@H](O)[C@H](O)CC[C@@H](O)C[C@@H](O)CC(=O)O[C@H]1C)C[C@H](O)[C@H]2C(=O)O [AMPHOTERICIN B]
- IC50 (Candida albicans): 0.01 µg/mL (≈ 0.0108 µM)
